The text below walks through data of article PMC5242172 (Pharmacology Research & Perspectives, 2016).

Series [1] relates to NCI-H23 cells. Kind of series: Cellular oxygen consumption rate. The class given is cell-based, human. Conditions: NCI-H23, 1 h after drug.
Series [2] concerns the target bovine heart mitochondrial complex I (Bos taurus, UniProt P03887+P17694+P42026). Kind of series: Complex I activity. The class given is biochemical.
Series [3] concerns NCI-H23 cells. Kind of series: Cellular ATP measurement. The class given is cell-based, human. The note with it: NCI-H23, 6 h of treatment. The method in brief: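 NCI-H23 cells in RPMI 1640 with 5% FBS were plated at 1–2 × 10^5 cells/mL and incubated overnight at 37°C, 5% CO2. Test compound diluted in medium was added for 6 h, with final DMSO below 1%. Lysis buffer and substrate were added, and luciferase-based luminescence was read. ATP was expressed as % of solvent-treated wells; mean ± SEM, n = 3.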

Series [4] concerns panel of 39 human cancer cell lines (JFCR39). Kind of series: Growth inhibition profile, summary over the JFCR39 panel. The class given is cell-based.
Series [5] has as its system mitochondrial complexes (complex II–V). The experiment in a line: Activities of OxPhos complexes II-V. The class given is biochemical. The note with it: II + III, IV, V (Fig. S2).
The subject of series [6] is NCI-H23 cells. The experiment in a line: Viable cell number. The class given is cell-based, human. Conditions: NCI-H23, 6 h of treatment. The gist of the method: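 NCI-H23 cells were grown in RPMI 1640 with 5% FBS at 37°C, 5% CO2, and exposed to test compound (DMSO stocks 10 or 100 mmol/L) for 6 h. Viable cells were counted by trypan blue exclusion on an automated cell counter and expressed as % of nontreated control; mean ± SEM, n = 3.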

Series [7] concerns mitochondrial DNA-deficient (ρ0) NCI-H23 cells. The experiment in a line: Growth of ρ0 versus ρ+ cells, sulforhodamine B assay. It is filed as cell-based, human. The note with it: NCI-H23 ρ0 vs ρ+, 48 h. For orientation: Sulforhodamine B stains cellular protein and so reports cell mass.
For a further series, the system named is xenograft tumors. Conditions: ref Kojima et al. 2014; cited from earlier work.

SMILES strings stand for the structures. Read-outs that look alike come from different tables or passages of the source.

Sequence of bovine heart mitochondrial complex I (P03887 whole entry): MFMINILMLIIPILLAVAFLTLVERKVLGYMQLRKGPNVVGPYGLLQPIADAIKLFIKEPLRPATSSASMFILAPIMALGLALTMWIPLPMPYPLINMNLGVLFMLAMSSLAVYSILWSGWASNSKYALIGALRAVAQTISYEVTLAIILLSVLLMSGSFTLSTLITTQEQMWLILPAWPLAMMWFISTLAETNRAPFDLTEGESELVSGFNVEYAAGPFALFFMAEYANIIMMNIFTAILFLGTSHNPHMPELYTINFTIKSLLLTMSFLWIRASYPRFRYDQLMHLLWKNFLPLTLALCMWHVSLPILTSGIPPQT
Sequence of bovine heart mitochondrial complex I (P42026 38-216): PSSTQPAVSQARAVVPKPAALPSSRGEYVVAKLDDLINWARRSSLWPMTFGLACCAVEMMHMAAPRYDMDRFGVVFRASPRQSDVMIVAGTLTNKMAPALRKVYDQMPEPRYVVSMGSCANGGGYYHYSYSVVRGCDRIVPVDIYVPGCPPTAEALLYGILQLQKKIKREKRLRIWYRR
Sequence of bovine heart mitochondrial complex I (P17694 34-463): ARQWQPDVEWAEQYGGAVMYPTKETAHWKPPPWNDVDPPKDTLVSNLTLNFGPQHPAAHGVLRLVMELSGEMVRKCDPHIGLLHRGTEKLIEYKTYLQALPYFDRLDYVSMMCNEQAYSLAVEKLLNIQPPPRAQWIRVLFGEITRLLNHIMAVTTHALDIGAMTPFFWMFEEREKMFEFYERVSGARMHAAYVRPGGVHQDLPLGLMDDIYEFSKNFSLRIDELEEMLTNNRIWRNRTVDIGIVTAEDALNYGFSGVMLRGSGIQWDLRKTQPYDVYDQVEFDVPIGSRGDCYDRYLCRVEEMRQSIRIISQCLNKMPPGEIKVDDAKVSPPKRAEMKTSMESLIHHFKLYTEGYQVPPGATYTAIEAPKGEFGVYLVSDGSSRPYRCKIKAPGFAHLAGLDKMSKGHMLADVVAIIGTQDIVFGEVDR

For `C=C(C)[C@H]1Cc2c(ccc3c2O[C@@H]2COc4cc(OC)c(OC)cc4[C@@H]2C3=O)O1` [Rotenone, reference compound], in the series on NCI-H23 cells [1], the “effect on cellular oxygen consumption rate” value is given as “inhibited the oxygen consumption of NCI‐H23 cells in a dose‐dependent manner”.
One may read the IC50 as the point on the concentration scale where inhibition reaches its midpoint. Read a high IC50 as a need for much substance. In series [2], `COc1cc2c(cc1OC)[C@@H]1C(=O)c3ccc4c(c3O[C@@H]1CO2)C=CC(C)(C)O4` [Deguelin, reference compound] registered a half-maximal inhibitory concentration (IC50) of 40 nM.
For the compound `CN(C)c1cccc2c(S(=O)(=O)NCCCCCCCCC[C@@H](O)[C@H]3CC[C@H]([C@H](O)CCCCCCCCCCNC(=O)c4ccsc4)O3)cccc12` [JCI-13291, N‐[(R)‐11‐((2R,5R)‐5‐{(R)‐10‐[5‐(Dimethylamino)naphthalene‐1‐sulfonamido]‐1‐hydroxydecyl}tetrahydrofuran‐2‐yl)‐11‐hydroxyundecyl]thiophene‐3‐carboxamide], the “effect on cellular oxygen consumption rate” value in the series with NCI-H23 cells [1] is listed as “inhibited the aerobic aspiration of NCI‐H23 cells”. Moreover, the “effect on intracellular ATP content” value in the series with NCI-H23 cells [3] is recorded as “depleted intracellular ATP content”.
What is called GI50 is the concentration that inhibits growth by half. Turning to `CCCCCCCCCCCC[C@@H](O)[C@H]1CC[C@H]([C@H](O)CCCCCCCCCCNC(=O)c2ccsc2)O1` [JCI-20679, N‐((R)‐11‐Hydroxy‐11‐{(2R,5R)‐5‐[(R)‐1‐hydroxytridecyl]tetrahydrofuran‐2‐yl}undecyl)thiophene‐3‐carboxamide], the GI50 in series [4] (48 h, read-out: MG-MID, the mean of log GI50 values for 39 cell lines (converted)) was 2750 nM. Besides, in series [4] (read-out: mean GI50 within the JFCR39 panel), the GI50 amounted to 2750 nM. The same compound gave an IC50 in series [2] of 170 nM. In addition, in series [2] (ratio of IC50 values), the “complex I inhibition, activity relative to rotenone” value is listed as “seven times less activity than rotenone”; the “complex I inhibition, times greater activity than phenformin” value turned out to be 6000 times; the “complex I inhibition, times greater activity than solamin” value is 30 times. The “inhibition of mitochondrial complexes II–V” value in series [5] is on record as “None of the other mitochondrial complexes (complex II–V) were inhibited”. For the same compound, the “effect on cellular oxygen consumption rate” value in the series with NCI-H23 cells [1] was “inhibited the oxygen consumption of NCI‐H23 cells in a dose‐dependent manner”. The “effect on intracellular ATP content” value in the series with NCI-H23 cells [3] is reported as “ATP depletion by JCI‐20679 in a dose‐dependent manner”. Besides, the viable cell number entry in the series with NCI-H23 cells [6] is “hardly changed”. For the same compound, the “sensitivity of ρ0 cells compared with ρ+ cells” value in series [7] was “more resistant”. In the series with xenograft tumors, the “antitumor activity in mouse xenograft models” value is recorded as “more potent antitumor activity than solamin” and the “side effects in mouse xenograft models” value was “no severe side effects”.
